Data on 19 molecules can be found in ChEMBL document CHEMBL1125185, “Nonpeptide angiotensin II receptor antagonists: the discovery of a series of N-(biphenylylmethyl)imidazoles as potent, orally active antihypertensives” (J Med Chem, 1991).

Data set [1] addresses T1, Angiotensin II receptor (Rattus norvegicus, UniProt P29089+P25095+P35351).
T1 sequence (P29089 whole entry): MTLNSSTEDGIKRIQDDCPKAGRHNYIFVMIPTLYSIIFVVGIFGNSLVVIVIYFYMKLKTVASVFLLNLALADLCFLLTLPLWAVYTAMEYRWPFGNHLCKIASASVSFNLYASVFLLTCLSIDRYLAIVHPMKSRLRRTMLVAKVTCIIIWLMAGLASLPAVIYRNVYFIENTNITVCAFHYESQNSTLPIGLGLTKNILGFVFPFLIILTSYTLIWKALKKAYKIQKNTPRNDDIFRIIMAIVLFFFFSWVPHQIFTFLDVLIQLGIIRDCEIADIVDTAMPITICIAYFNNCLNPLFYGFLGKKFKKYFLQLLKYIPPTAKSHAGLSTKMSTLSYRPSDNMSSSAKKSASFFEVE
T1 sequence (P25095 whole entry): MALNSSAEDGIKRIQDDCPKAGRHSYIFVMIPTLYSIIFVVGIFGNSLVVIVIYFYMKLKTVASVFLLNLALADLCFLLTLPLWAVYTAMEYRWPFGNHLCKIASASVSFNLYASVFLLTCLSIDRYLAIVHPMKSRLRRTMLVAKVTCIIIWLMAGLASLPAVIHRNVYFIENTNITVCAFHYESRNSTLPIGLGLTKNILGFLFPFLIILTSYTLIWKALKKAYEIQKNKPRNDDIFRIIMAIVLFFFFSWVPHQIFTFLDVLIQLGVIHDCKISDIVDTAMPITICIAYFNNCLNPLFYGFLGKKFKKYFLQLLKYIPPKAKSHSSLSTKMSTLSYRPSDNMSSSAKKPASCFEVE
T1 sequence (P35351 whole entry): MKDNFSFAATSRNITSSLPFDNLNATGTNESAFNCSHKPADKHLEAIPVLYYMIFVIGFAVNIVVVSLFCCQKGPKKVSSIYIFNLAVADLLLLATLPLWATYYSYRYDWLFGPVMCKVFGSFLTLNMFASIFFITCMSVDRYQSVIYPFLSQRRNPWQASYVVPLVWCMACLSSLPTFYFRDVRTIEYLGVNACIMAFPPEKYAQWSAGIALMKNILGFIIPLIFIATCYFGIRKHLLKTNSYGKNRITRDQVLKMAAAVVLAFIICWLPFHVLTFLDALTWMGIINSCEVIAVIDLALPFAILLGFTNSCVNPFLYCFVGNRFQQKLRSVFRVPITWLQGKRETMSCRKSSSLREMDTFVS
The data set is described as follows: Inhibition of radioligand [3H]angiotensin II binding to angiotensin II receptor of rat adrenal cortical membrane. In short, it runs like this: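 Rat adrenal cortical microsomes came from male Sprague-Dawley CD rats (300-400 g) and were prepared at 4 °C in sucrose/EDTA/Tris pH 7.4. Samples were filtered and counted, in duplicate. Specific binding was defined with 1 µM unlabeled AII. IC50 was taken from the linear portion of the displacement curve.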

Data set [2] relates to Rattus norvegicus. The data set is described as follows: Effective dose that lowers the blood pressure 30 mmHg after intravenous administration. It counts as functional. In short, it runs like this:
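Renal artery-ligated conscious rats (4-6 per dose) received compound iv or po. ED30 is the dose lowering blood pressure by 30 mmHg. It was calculated by linear regression of mean maximal decreases, using at least three doses from the linear part of the dose-response curve.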

The test system of data set [3] is Rattus norvegicus. The data set is described as follows: Blood pressure lowering activity in renal hypertensive rats after peroral administration. It counts as functional. In outline: (§1)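 Conscious male Sprague-Dawley CD rats, six days after left renal artery ligation and with jugular and carotid cannulae, were dosed by oral gavage at 1-100 mg/kg (4-6 rats/dose). Mean arterial pressure was monitored for 3 h.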

In data set [4] the test system is Rattus norvegicus. The data set can be described thus: Blood pressure lowering activity in renal hypertensive rats after peroral administration; Inactive indicates fail to cause significant drop in blood pressure even at 100 mg/kg (in vivo). More on the design: dose 100 mg/kg. The format is functional, organism-based. In short, it runs like this: as §1
Data set [5] has as its system Rattus norvegicus. The data set is described as follows: Blood pressure lowering activity in renal hypertensive rats after intravenous administration. It counts as functional. In short, it runs like this:
(§2)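 Male Sprague-Dawley CD rats had the left renal artery ligated under hexobarbital (100 mg/kg ip). Six days later the jugular vein and carotid artery were cannulated under hexobarbital (90 mg/kg ip). Compound was given intravenously to the conscious hypertensive rats while mean arterial pressure was recorded.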

The subject of data set [6] is Rattus norvegicus. The data set is described as follows: Blood pressure lowering activity in renal hypertensive rats after intravenous administration; no drop in blood pressure or a statistically insignificant drop in blood pressure was observed (in vivo). The format is functional. In outline:
as §2

A short description of data set [7]: Ionization constant for the compound. It counts as physicochemical, Rattus norvegicus.

Activity calls are given as the source filed them. The calls are words filed in the database; no cut-off is given here.

`CCCCc1nc(Cl)c(CO)n1Cc1ccc(-c2ccc(OC)cc2-c2nn[nH]n2)cc1` registered an IC50 in data set [1] of 0.58 µM. Also, in data set [2], the ED30 was 1.75 mg/kg. For the same molecule, the Activity in data set [3] was greater than 10 mg/kg.

As to `CCCCc1nc(Cl)c(CNC(=O)Nc2cccc3ccccc23)n1Cc1ccc(-c2ccccc2C(=O)O)cc1`, in data set [4], the outcome was inactive. The molecule further returned an Activity in data set [5] of 10 mg/kg. This molecule came in with an IC50 in data set [1] of 3 µM.

In data set [1], `CCCCc1nc(Cl)c(CO)n1Cc1ccc(-c2cc(C#N)ccc2-c2nn[nH]n2)cc1` registered an IC50 of 0.51 µM. For the same molecule, the figures for the Activity in data set [6] and in data set [3] were greater than 3 mg/kg and greater than 30 mg/kg, respectively.

`CCCCc1nc(Cl)c(CO)n1Cc1ccc(-c2cc(OC)ccc2-c2nn[nH]n2)cc1` had an ED30 in data set [2] of 6.03 mg/kg. For the same molecule, the Activity in data set [3] is greater than 10 mg/kg.

As for `CCCCc1nc(Cl)c(CO)n1Cc1ccc(-c2ccccc2NC(=O)C(F)(F)F)cc1`, the outcome in data set [4] was inactive. This molecule also returned an Activity in data set [5] of 10 mg/kg. In data set [7], this molecule displayed a pKa of 9.5.

In the case of `CCCCc1nc(Cl)c(C=O)n1Cc1ccc(-c2ccccc2-c2[nH]nnc2F)cc1`, in data set [4], the outcome was inactive. The same molecule returned an Activity in data set [5] greater than 10 mg/kg. This molecule displayed an IC50 in data set [1] of 13 µM.

Take `CCCCc1nc(Cl)c(CNC(=O)NC(C)c2cccc3ccccc23)n1Cc1ccc(-c2ccccc2C(=O)O)cc1` (stereo not given): the result in data set [4] was inactive. In data set [5], this molecule yielded an Activity greater than 10 mg/kg. This molecule also displayed an IC50 in data set [1] of 0.7 µM.

With `CCCCc1nc(Cl)c(CNC(=O)NC)n1Cc1ccc(-c2ccccc2C(=O)O)cc1`, the result in data set [4] was inactive. This molecule returned an Activity in data set [5] of 10 mg/kg. Besides, in data set [1], the IC50 is 0.24 µM.

`CCCCc1nc(Cl)c(COC)n1Cc1ccc(-c2ccccc2C(=O)NNS(=O)(=O)C(F)(F)F)cc1` had an IC50 in data set [1] of 0.2 µM. The Activity in data set [6] is greater than 3 mg/kg; in data set [3], greater than 30 mg/kg.

For the molecule `CCCc1nc(C)c(CO)n1Cc1ccc(-c2ccccc2C(=O)O)cc1`, the IC50 in data set [1] came to 1.8 µM. The molecule also yielded an ED30 in data set [2] of 1.3 mg/kg. Besides, the Activity in data set [3] is greater than 30 mg/kg.

In data set [1], `CCCCc1nc(Cl)c(C=O)n1Cc1ccc(-c2ccc(-c3nn[nH]n3)cc2)cc1` showed a half-maximal inhibitory concentration (IC50) greater than 10 µM. For the same molecule, the values for the Activity in data set [6] and in data set [3] were greater than 3 mg/kg and greater than 30 mg/kg, respectively.

Regarding `CCCCc1nc(Cl)c(CO)n1Cc1ccc(-c2ccccc2-c2[nH]nnc2C(=O)OC)cc1`, the values for the Activity in data set [5] and in data set [3] were greater than 1 mg/kg and greater than 10 mg/kg, respectively. Moreover, in data set [1], the IC50 turned out to be 0.26 µM. This molecule also came in with a pKa in data set [7] of 7.

`CCCCc1nc(Cl)c(CO)n1Cc1ccc(-c2ccc(C(=O)O)cc2)cc1`: the result in data set [4] was inactive. The Activity in data set [5] is greater than 10 mg/kg.

For the molecule `CCCCc1nc(Cl)c(C(=O)O)n1Cc1ccc(-c2ccccc2C(=O)O)cc1`, the IC50 in data set [1] turned out to be 0.092 µM. This molecule had an ED30 in data set [2] of 0.47 mg/kg. In addition, the Activity in data set [3] is greater than 10 mg/kg.

Turning to `CCCCCCc1nc(Cl)c(CO)n1Cc1ccc(-c2ccccc2C(=O)O)cc1`, in data set [4], the result was inactive. This molecule also had an Activity in data set [5] of 10 mg/kg.

On to `CCCCc1nc(Cl)c(CNC(=O)c2cc3c(OCC(O)CNC(C)C)cccc3[nH]2)n1Cc1ccc(-c2ccccc2C(=O)O)cc1` (stereo not given), for which, in data set [1], the IC50 turned out to be 0.38 µM. The ED30 in data set [2] was found to be 1 mg/kg.

Turning to `CCCCc1nc(Cl)c(CO)n1Cc1ccc(-c2ccccc2C(=O)NOCc2ccccc2)cc1`, in data set [4], the result was inactive. The same molecule gave an Activity in data set [5] of 10 mg/kg. The same molecule registered an IC50 in data set [1] of 4.9 µM. In data set [7], the pKa stood at 10.8.

For the molecule `CCCCc1ncc(CO)n1Cc1ccc(-c2ccccc2C(=O)O)cc1`, in data set [4], the outcome was inactive. In data set [5], this molecule yielded an Activity of 10 mg/kg. For the same molecule, the concentration for half-maximal inhibition (IC50) in data set [1] turned out to be 0.27 µM.

For the molecule `CCCCc1nc([N+](=O)[O-])c(CO)n1Cc1ccc(-c2ccccc2C(=O)O)cc1`, the result in data set [4] was inactive. Besides, the Activity in data set [5] was determined as 10 mg/kg. In addition, in data set [1], the IC50 worked out at 0.26 µM.

The term IC50 denotes the concentration at which inhibition is half-maximal. A higher IC50 goes with a need for much substance. What is called pKa is the negative logarithm of the acid dissociation constant. Read a low pKa as a stronger acid or weaker base.
